# Compound activity as filed in PubChem BioAssay.
# Rce1 inhib = yeast Rce1p protease inhibitors, primary screen, biochemical, fluorescence, cell-free homogeneous; calls only; AID 2563, 2010; 0.27% of 290,000 active; yeast membranes, quenched prenylated peptide cleavage fluorescence; CAAX prenyl protease 2 (Saccharomyces cerevisiae (strain ATCC 204508 / S288c)), Q03530;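 active means fall in fluorescence gain of 50% or more versus controls, with final raw signal at or below 3038400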;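 further: plate controls were neutral control wells for no effect and wells lacking membranes for full effect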
# UCH37 DUB inh = inhibitors of human UCH37 deubiquitinase, primary screen, biochemical, Ub-AMC cleavage, fluorescence; purified proteasome/UCH37; 0.33% of 330,000 active; AID 588478, 2011; Ubiquitin carboxyl-terminal hydrolase isozyme L5 (Homo sapiens), Q9Y5K5; inhibition, % (test concentration not listed);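 active means mean inhibition over replicate wells above about 20%, limit read from the data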;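 further: 0% = compound-free wells with enzyme and 100% = wells lacking proteasome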
# Target sequence (Q9Y5K5 whole entry, looked up): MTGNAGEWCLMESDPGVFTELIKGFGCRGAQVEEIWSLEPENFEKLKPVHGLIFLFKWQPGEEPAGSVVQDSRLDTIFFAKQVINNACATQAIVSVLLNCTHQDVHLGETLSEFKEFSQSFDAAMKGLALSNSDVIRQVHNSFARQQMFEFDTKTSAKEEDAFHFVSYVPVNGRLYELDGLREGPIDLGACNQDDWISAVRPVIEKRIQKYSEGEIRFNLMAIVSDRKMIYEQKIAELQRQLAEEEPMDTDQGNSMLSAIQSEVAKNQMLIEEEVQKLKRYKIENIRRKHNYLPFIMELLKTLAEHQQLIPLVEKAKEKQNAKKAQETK
#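 Schedule: 30 min plus 25 min, room temperature / Material: human UCH37 within purified proteasomes / Technique: AMC fluorescence intensity at 355/460 nm / Buffer or medium: pH 7.4 Tris-HCl (50 mM) with ovalbumin, ATP-MgCl2, DTT / Controls: wells without proteasome as full block, compound-free enzyme plus substrate as uninhibited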
# PG9 binder = binders of HIV-1 gp120 antibody PG9, primary screen, biochemical, TR-FRET | HIV-1 gp120 / PG9 antibody interaction | inhibition, % at 6.7 µM | 0.43% of 360,000 active | TR-FRET gp120-PG9 antibody binding | AID 624416, 2012; in the data active means inhibition above about 8.5%
# NR1D1 modulator = modulators of Rev-erb alpha DNA binding, primary screen, biochemical, FITC-DNA, fluorescence polarization, uHTS. 0.79% of 370,000 active. activity, % at 10 µM. Rev-erbα–FITC-DNA binding, 90 min. AID 1259318, 2017;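 active means activity above about 14%, limit read from the data; passing the limit was not always enough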;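 further: 0% = DMSO wells with 35 nM protein and 100% = DMSO wells with 750 nM protein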
# MIN6 prolif = inducers of MIN6 beta-cell proliferation, primary screen, ATP luminescence, uHTS; 0.29% of 330,000 active; AID 2380, 2010; MIN6 cells proliferation, ATPlite luminescence, 48 h; cells starved in 0.2% serum; 100% = growth in 10% serum; proliferation, % at 10 µM;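 active means compounds whose signal lies at least 3.5 SD above the mean of all wells on their plate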;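 further: 0% = DMSO-treated cells in low-serum medium and 100% = 10% serum control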
# Yeast superoxide = reduction of superoxide in aged yeast, primary screen, HTS; S. cerevisiae aged cells, superoxide DHE fluorescence; hits give low values; superoxide response (% of plate mean), % at 10 µM; 0.18% of 330,000 active; AID 2690, 2010;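 active means superoxide response under a set limit, about three screen SD below normal, cut at about 65% in these data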;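 further: yeast aged for seven days with compound at 30 °C before DHE staining; 100% = average MFI of all compound-treated wells on the plate with controls excluded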
# PG9 binder conf = binders of anti-gp120 antibody PG9, confirmation, biochemical, TR-FRET | shares compounds with PG9 binder | AID 651571, 2012 | 90% of 1,500 active | inhibition, % at 6.7 µM | TR-FRET PG9 antibody binding; in the data active means inhibition above about 9%
# PGV04 Ab binding = binders of control antibody PGV04, counter-screen for PG9 antibody binder project, biochemical, TR-FRET, distinct HIV envelope site; TR-FRET PGV04 antibody-gp120 binding; inhibition, % at 6.7 µM; shares compounds with PG9 binder; 95% of 1,500 active; in the data active means inhibition above about 9.5%
# Active calls of the source: *; i = inactive; . = no result shown. An excerpt weighted towards active compounds, which were near 1.9% of everything screened.
SMILES,Rce1 inhib,UCH37 DUB inh,PG9 binder,NR1D1 modulator,MIN6 prolif,Yeast superoxide,PG9 binder conf,PGV04 Ab binding
CC(=NO)c1cc(Cl)ccc1O,.,5,.,.,.,.,.,.
COc1cccc(C(=O)N=c2sc3cc(S(C)(=O)=O)ccc3n2C)c1,i,-12,39*,7,-3,83,46*,60*
CCN(CC)c1ccc(C=NNC(=O)c2ccco2)cc1,.,-10,.,.,.,.,.,.
Cc1cccc(COc2ccc(C=NNC(=O)c3nnn(-c4nonc4N)c3COc3ccc(F)cc3)cc2)c1,.,-16,.,.,.,.,.,.
COc1ccc(CCn2c(SCC(=O)Nc3cc(C)on3)nc3ccsc3c2=O)cc1OC,.,3,36*,12,-1,111,46*,56*
Brc1ccc(C=NNc2ncnc3c2cnn3Cc2ccccc2)cc1,.,-2,.,.,.,.,.,.
CCn1c2ccccc2c2cc(CN3CCN(S(=O)(=O)Cc4ccccc4)CC3)ccc21,i,-16,14*,1,0,110,16*,26*
Cc1ccc(CNc2nc3cc(-c4ccccc4)sc3c(=O)n2C)c(C)c1,.,.,0,6,.,.,.,.
Cc1csc(NC(=O)COc2ccc3c(C)cc(=O)oc3c2)n1,i,-6,15*,-8,2,104,21*,30*
C/C(C=NNC(=O)Cn1nc(C)cc1C)=C/c1ccc(C(C)C)cc1,.,-5,.,.,.,.,.,.
COCc1cc(C)nc(OCC(=O)NN=Cc2cc(C)n(-c3cccc(C(F)(F)F)c3)c2C)c1C#N,.,4,.,.,.,.,.,.
C=CCN1C=C2C(=O)C(C)(OC(=O)c3ccc(OC)cc3)C(=O)C(c3ccco3)=C2C=C1CCCC (stereo not given),i,0,9.7*,-4,0,103,16*,20*
CCCCC1=CC2=C(c3ccco3)C(=O)C(C)(OC(=O)c3ccc(OC)cc3)C(=O)C2=CN1CCCOC(C)C (stereo not given),i,4,1,3,1,95,.,.
CCCc1nc2ccccc2c(=O)n1CC(=O)c1ccc(OC)cc1,i,2,10.0*,2,-2,110,11*,15*
COc1ccc(C2CCCN2C(=O)Nc2ccccc2)cc1OC (stereo not given),i,7,13*,0,2,101,5,7
COc1ccc(CCn2c(SCC(=O)Nc3cc(C)on3)nc3ccccc3c2=O)cc1OC,i,6,0,-3,-1,104,.,.
COc1cccc(-c2nnc(NC(=O)Cc3cccs3)s2)c1,i,-3,13*,16,-2,95,18*,39*
CCC(=O)Nc1nnc(-c2cccs2)s1,i,-38,-1,-4,1,89,.,.
CCn1c(=O)cc(OCC(=O)Nc2nc(C)cs2)c2ccccc21,i,7,13*,22,2,99,30*,49*
COc1cc(/C=C/C(=O)OCC(=O)Nc2ccccc2Cl)cc(OC)c1OC,i,-53,23*,-11,1,91,27*,41*
Cc1cccc(C)c1NC(=O)COC(=O)COc1ccc2c(C)cc(=O)oc2c1,i,-45,0,-2,0,106,.,.
O=C(Cc1ccccc1)Nc1nnc(-c2cccs2)s1,i,-68,12*,9,-2,85,19*,31*
CC(=O)c1ccc(N2CCN(C(=S)Nc3cc(C)ccc3C)CC2)cc1,i,4,12*,8,0,97,8.8*,15*
